Laboratory results published in ChEMBL document CHEMBL4038284, “Synthesis of novel quinoline-based 4,5-dihydro-1H-pyrazoles as potential anticancer, antifungal, antibacterial and antiprotozoal agents” (Eur J Med Chem, 2017).
The source made the active and inactive calls. The calls are words filed in the database; no cut-off is given here.

What was measured:
Candida albicans [1] = assay: Growth inhibition of Candida albicans ATCC 10231 at 125 ug/ml incubated for 48 hrs under dark condition by broth microdilution method relative to control; format: functional; details: ATCC 10231, 48 h, read-out: GI
Method in brief: (§1)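 CLSI M27-A3 broth microdilution in RPMI-1640, DMSO ≤1%. Inoculum 1-5 × 10^3 CFU/mL. Incubated 48 h at 30 °C, dark. % inhibition = 100 − (OD405 test − sterility control)/(OD405 growth control − sterility control), with growth and sterility control wells. Triplicate.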

UO-31 = assay: Growth inhibition of human UO31 cells at 10 uM incubated for 48 hrs by sulforhodamine B assay; format: functional, cell-based
Method in brief: (§2)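 NCI-60 single-dose screen at 10 µM for 48 h. Cells were grown in RPMI-1640 with 5% FBS and 2 mM L-glutamine and preincubated 24 h before compound. Time-zero plates were TCA-fixed at compound addition. After exposure, cells were TCA-fixed, stained with SRB and read at 515 nm. Percentage growth was calculated against time-zero and untreated-control absorbances.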

NCI-H322M = assay: Growth inhibition of human NCI-H322M cells at 10 uM incubated for 48 hrs by sulforhodamine B assay; format: functional, cell-based
Method in brief: (§3)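 NCI 60-line panel, single 10 μM dose. Cells were grown in RPMI-1640 with 5% FBS and 2 mM L-glutamine and pre-incubated 24 h before compound addition (DMSO stock). Exposure was 48 h at 37 °C, 5% CO2. Cells were fixed with cold TCA (10% final), stained with 0.4% SRB, bound dye dissolved in 10 mM Tris base, A515 read. Growth was taken relative to time-zero and untreated control plates.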

OVCAR-8 = assay: Growth inhibition of human OVCAR8 cells at 10 uM incubated for 48 hrs by sulforhodamine B assay; format: functional, cell-based; method in brief: as §3
Staphylococcus aureus [2] = assay: Antibacterial activity against vancomycin-intermediate Staphylococcus aureus after 24 hrs by resazurin dye based microdilution assay; format: functional
Method in brief: (§4)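 MIC taken as the lowest concentration giving visible inhibition and/or by resazurin (1 mg/mL). Gentamicin was the control. Run in duplicate, repeated at least three times.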

PC-3 = assay: Growth inhibition of human PC3 cells at 10 uM incubated for 48 hrs by sulforhodamine B assay; format: functional, cell-based; method in brief: as §3
MDA-MB-468 = assay: Growth inhibition of human MDA-MB-468 cells at 10 uM incubated for 48 hrs by sulforhodamine B assay; format: functional, cell-based; method in brief: as §3
OVCAR-4 = assay: Growth inhibition of human OVCAR4 cells at 10 uM incubated for 48 hrs by sulforhodamine B assay; format: functional, cell-based; method in brief: as §3
Cryptococcus neoformans [3] = assay: Growth inhibition of Cryptococcus neoformans ATCC 32264 at 15.62 ug/ml incubated for 48 hrs under dark condition by broth microdilution method relative to control; format: functional; details: ATCC 32264, 48 h, read-out: GI; method in brief: as §1
SK-MEL-2 = assay: Growth inhibition of human SK-MEL-2 cells at 10 uM incubated for 48 hrs by sulforhodamine B assay; format: functional, cell-based; method in brief: as §2
NCI-H460 = assay: Growth inhibition of human NCI-H460 cells at 10 uM incubated for 48 hrs by sulforhodamine B assay; format: functional, cell-based; method in brief: as §3
EKVX = assay: Growth inhibition of human EKVX cells at 10 uM incubated for 48 hrs by sulforhodamine B assay; format: functional, cell-based
Method in brief: (§5)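 NCI 60-cell-line screen at a single 10 µM dose. Cells in RPMI-1640 with 5% FBS and 2 mM L-glutamine, pre-incubated 24 h, then treated for 48 h at 37 °C. TCA fixation, sulforhodamine B staining, absorbance at 515 nm. Percentage growth calculated against time-zero and untreated controls.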

Cryptococcus neoformans [4] = assay: Growth inhibition of Cryptococcus neoformans ATCC 32264 at 31.25 ug/ml incubated for 48 hrs under dark condition by broth microdilution method relative to control; format: functional; details: ATCC 32264, 48 h, read-out: GI; method in brief: as §1
SR = assay: Growth inhibition of human SR cells at 10 uM incubated for 48 hrs by sulforhodamine B assay; format: functional, cell-based; method in brief: as §2
RXF 393 = assay: Growth inhibition of human RXF393 cells at 10 uM incubated for 48 hrs by sulforhodamine B assay; format: functional, cell-based; method in brief: as §3
Klebsiella pneumoniae = assay: Antibacterial activity against ESBL positive Klebsiella pneumoniae ATCC 700603 after 24 hrs by resazurin dye based microdilution assay; format: functional; details: Klebsiella pneumoniae, 700603, 24 h; method in brief: as §4
IGROV-1 = assay: Growth inhibition of human IGROV1 cells at 10 uM incubated for 48 hrs by sulforhodamine B assay; format: functional, cell-based; method in brief: as §3
HCC 2998 = assay: Growth inhibition of human HCC2998 cells at 10 uM incubated for 48 hrs by sulforhodamine B assay; format: functional, cell-based; method in brief: as §5
M14 = assay: Growth inhibition of human M14 cells at 10 uM incubated for 48 hrs by sulforhodamine B assay; format: functional, cell-based; method in brief: as §3
Candida albicans [5] = assay: Growth inhibition of Candida albicans ATCC 10231 at 62.5 ug/ml incubated for 48 hrs under dark condition by broth microdilution method relative to control; format: functional; details: ATCC 10231, 48 h, read-out: GI; method in brief: as §1
UACC-257 = assay: Growth inhibition of human UACC257 cells at 10 uM incubated for 48 hrs by sulforhodamine B assay; format: functional, cell-based; method in brief: as §2
Hs-578T = assay: Growth inhibition of human Hs578T cells at 10 uM incubated for 48 hrs by sulforhodamine B assay; format: functional, cell-based; method in brief: as §3
Staphylococcus aureus [6] = assay: Antibacterial activity against methicillin-sensitive Staphylococcus aureus ATCC 25923 after 24 hrs by resazurin dye based microdilution assay; format: functional; details: ATCC 25923, 24 h; method in brief: as §4
NCI-H226 = assay: Growth inhibition of human NCI-H226 cells at 10 uM incubated for 48 hrs by sulforhodamine B assay; format: functional, cell-based; method in brief: as §3
HCT-15 = assay: Growth inhibition of human HCT15 cells at 10 uM incubated for 48 hrs by sulforhodamine B assay; format: functional, cell-based; method in brief: as §5
A498 = assay: Growth inhibition of human A498 cells at 10 uM incubated for 48 hrs by sulforhodamine B assay; format: functional, cell-based; method in brief: as §5
SW-620 = assay: Growth inhibition of human SW620 cells at 10 uM incubated for 48 hrs by sulforhodamine B assay; format: functional, cell-based; method in brief: as §2
A549 = assay: Growth inhibition of human A549/ATCC cells at 10 uM incubated for 48 hrs by sulforhodamine B assay; format: functional, cell-based; method in brief: as §5
HOP-92 = assay: Growth inhibition of human HOP92 cells at 10 uM incubated for 48 hrs by sulforhodamine B assay; format: functional, cell-based; method in brief: as §3
Candida albicans [7] = assay: Growth inhibition of Candida albicans ATCC 10231 at 7.8 ug/ml incubated for 48 hrs under dark condition by broth microdilution method relative to control; format: functional; details: ATCC 10231, 48 h, read-out: GI; method in brief: as §1
DU-145 = assay: Growth inhibition of human DU145 cells at 10 uM incubated for 48 hrs by sulforhodamine B assay; format: functional, cell-based; method in brief: as §5
SK-OV-3 = assay: Growth inhibition of human SKOV3 cells at 10 uM incubated for 48 hrs by sulforhodamine B assay; format: functional, cell-based; method in brief: as §2
Cryptococcus neoformans [8] = assay: Growth inhibition of Cryptococcus neoformans ATCC 32264 at 3.4 ug/ml incubated for 48 hrs under dark condition by broth microdilution method relative to control; format: functional; details: ATCC 32264, 48 h, read-out: GI
Cryptococcus neoformans [9] = assay: Growth inhibition of Cryptococcus neoformans ATCC 32264 at 250 ug/ml incubated for 48 hrs under dark condition by broth microdilution method relative to control; format: functional; details: ATCC 32264, 48 h, read-out: GI; method in brief: as §1
HT-29 = assay: Growth inhibition of human HT-29 cells at 10 uM incubated for 48 hrs by sulforhodamine B assay; format: functional, cell-based; method in brief: as §3
HCT-116 = assay: Growth inhibition of human HCT116 cells at 10 uM incubated for 48 hrs by sulforhodamine B assay; format: functional, cell-based; method in brief: as §5

Compound | inhibition of growth at 125 µg/mL (Candida albicans [1]) [%] | growth inhibition (GI) (UO-31) | growth inhibition (GI) (NCI-H322M) | growth inhibition (GI) (OVCAR-8) | MIC (Staphylococcus aureus [2]) [µg/mL] | growth inhibition (GI) (PC-3) | growth inhibition (GI) (MDA-MB-468) | growth inhibition (GI) (OVCAR-4) | inhibition of growth at 15.62 µg/mL (Cryptococcus neoformans [3]) [%] | growth inhibition (GI) (SK-MEL-2) | growth inhibition (GI) (NCI-H460) | growth inhibition (GI) (EKVX) | inhibition of growth at 31.25 µg/mL (Cryptococcus neoformans [4]) [%] | growth inhibition (GI) (SR) | growth inhibition (GI) (RXF 393) | MIC (Klebsiella pneumoniae) [µg/mL] | growth inhibition (GI) (IGROV-1) | growth inhibition (GI) (HCC 2998) | growth inhibition (GI) (M14) | inhibition of growth at 62.5 µg/mL (Candida albicans [5]) [%] | also measured
Clc1ccc(C2=NN(c3cc(Cl)cc(Cl)c3)C(c3cccc(Nc4ccnc5cc(Cl)ccc45)c3)C2)cc1 (configuration not stated) | 31.5 | inactive | inactive | inactive | > 1000 | inactive | inactive | inactive | 0 | inactive | inactive | inactive | 0 | inactive | inactive | > 1000 | inactive | inactive | inactive | 13.8 | growth inhibition (GI) (UACC-257): inactive; growth inhibition (GI) (Hs-578T): inactive; MIC (Staphylococcus aureus [6]): > 1000 µg/mL; growth inhibition (GI) (NCI-H226): inactive; growth inhibition (GI) (HCT-15): inactive; growth inhibition (GI) (A498): inactive; growth inhibition (GI) (SW-620): inactive; growth inhibition (GI) (A549): inactive; growth inhibition (GI) (HOP-92): inactive; inhibition of growth at 7.8 µg/mL (Candida albicans [7]): 6.01%; growth inhibition (GI) (DU-145): inactive; growth inhibition (GI) (SK-OV-3): inactive; inhibition of growth at 3.4 µg/mL (Cryptococcus neoformans [8]): 0%; inhibition of growth at 250 µg/mL (Cryptococcus neoformans [9]): 8.42%; growth inhibition (GI) (HT-29): inactive; growth inhibition (GI) (HCT-116): inactive
COc1ccc(C2=NN(c3ccc(Cl)cc3)C(c3cccc(Nc4ccnc5cc(Cl)ccc45)c3)C2)cc1 (configuration not stated) | 1.92 | inactive | inactive | inactive | > 1000 | inactive | inactive | inactive | 12.6 | inactive | inactive | inactive | 13.1 | inactive | inactive | > 1000 | inactive | inactive | inactive | 5.46 | growth inhibition (GI) (UACC-257): inactive; growth inhibition (GI) (Hs-578T): inactive; MIC (Staphylococcus aureus [6]): > 1000 µg/mL; growth inhibition (GI) (NCI-H226): inactive; growth inhibition (GI) (HCT-15): inactive; growth inhibition (GI) (A498): inactive; growth inhibition (GI) (SW-620): inactive; growth inhibition (GI) (A549): inactive; growth inhibition (GI) (HOP-92): inactive; inhibition of growth at 7.8 µg/mL (Candida albicans [7]): 0%; growth inhibition (GI) (DU-145): inactive; growth inhibition (GI) (SK-OV-3): inactive; inhibition of growth at 3.4 µg/mL (Cryptococcus neoformans [8]): 7.99%; inhibition of growth at 250 µg/mL (Cryptococcus neoformans [9]): 58.2%; growth inhibition (GI) (HT-29): inactive; growth inhibition (GI) (HCT-116): inactive
